Experimental data published in PubChem BioAssay AID504789 (Broad Institute, 2011).
Results filed as inconclusive are left out. Calls of active or inactive are those of the source.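 How the source made its calls: active means compound whose fitted half-maximal dose lies within ten times its top tested dose in every test run, killing cells; inconclusive means test runs disagree, or a run gives an unclear call; inactive means every test run inactive.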

test system: HMLE_sh_eGFP viability, CellTiter-Glo luminescence, 72 h; assay: cytotoxicity in control HMLE_sh_eGFP cells, dose response, counter-screen for breast cancer stem cell project, cell-based, luminescence, dry powder, set 7 (AID 504789); conditions: not given
Outline: (§1)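 Test system: HMLE_sh_eGFP control cells; buffer or medium: medium without serum; schedule: compound exposure approximately 70–74 h at 37 °C; technique: CellTiter-Glo ATP luminescence; control set: DMSO neutral control and 160 µM puromycin positive control, every plate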

Row | SMILES | AC50 [µM]
1 | CC(C)c1ccc(/C=C/C(=O)n2ccc(-c3ccc[nH]3)n2)cc1 | 10.7
2 | Cc1csc(NC(=O)c2cccc(COc3ccccc3F)c2)n1 | 12.4
3 | Cc1csc(NC(=O)c2cccc(COc3cccc(F)c3)c2)n1 | 2.2
4 | Cc1csc(NC(=O)c2cccc(COc3cccc(Cl)c3)c2)n1 | 3.87
5 | Cc1csc(NC(=O)c2ccc(COc3cccc(OC(F)(F)F)c3)o2)n1 | 3.01
6 | Cc1cccc(OCc2cccc(C(=O)Nc3nc(C)cs3)c2)c1 | 11.9
7 | Cc1cccc(NCc2cccc(C(=O)Nc3nc(C)cs3)c2)n1 | 25
8 | Cc1cccc(NCc2ccc(C(=O)Nc3nc(C)cs3)o2)n1 | 21.9
9 | COc1cccc2c1C(=O)c1c(O)c3c(c(O)c1C2=O)C[C@@](O)(C(=O)CO)C[C@@H]3OC1C[C@H](N)[C@H](O)[C@H](C)O1 (some centres not stated) | 0.068

test system: not listed separately; assay: as above; conditions: HMLE_sh_eGFP viability, CellTiter-Glo luminescence, 72 h; at 19.5 µM (top of the series)
Outline: as §1

Row | SMILES | activity change, negative = cytotoxicity
10 | N#Cc1ccccc1/C=C/C(=O)NC1=NCCS1 | 5.88% (inactive)
11 | O=C(c1ccc(COc2ccccc2)o1)n1ccc(-c2ccc[nH]2)n1 | 10.5% (inactive)
12 | O=C(c1ccc(COc2ccccc2)o1)N1CC(F)(F)C1 | 13.3% (inactive)
13 | O=C(COc1ccc(Cl)cc1Cl)N/N=C/c1ccccc1 | 11.1% (inactive)
14 | CN(C)C(=N)N=C(N)N | 15.9% (inactive)
15 | O=C(COc1c(Cl)cc(Cl)cc1Cl)N/N=C/c1ccc[nH]1 | 17.5% (inactive)
16 | Cc1cccc(/C=C/C(=O)NC2=NCCS2)c1 | 23.8% (inactive)
17 | Cc1ccnc(NCc2ccc(C(=O)Nc3nc(C)cs3)o2)c1 | -1.56% (inactive)
18 | O=C(COc1ccc(Cl)cc1Cl)NC1=NCCS1 | -6.79% (inactive)
19 | Cc1csc(NC(=O)c2cccc(CNc3ccccn3)c2)n1 | -7.38% (inactive)
20 | COc1cc(C(C)C)ccc1/C=C/C(=O)NC1=NCCS1 | 10.3% (inactive)
21 | O=C(COc1ccc(Cl)cc1Cl)n1ccc(-c2ccc[nH]2)n1 | 27.2% (inactive)
22 | CC(C)c1ccc(/C=C/C(=O)N2CC(F)(F)C2)cc1 | 11.1% (inactive)
23 | CC(C)c1ccc(C#CC(=O)NC2=NCCS2)cc1 | 6.05% (inactive)
24 | O=C(COc1ccc(Cl)cc1Cl)Nc1nccs1 | 0.602% (inactive)
25 | Cc1csc(NC(=O)c2ccc(COc3cccnc3)o2)n1 | 17.4% (inactive)
26 | O=C(O)COc1ccc(Cl)cc1Cl | -6.56% (inactive)
27 | N#Cc1cccc(/C=C/C(=O)NC2=NCCS2)c1 | -7.41% (inactive)
28 | CCc1ccc(/C=C/C(=O)NC2=NCCS2)cn1 | -2.79% (inactive)
29 | Cc1csc(NC(=O)c2ccc(CNc3ncccc3F)o2)n1 | 3.58% (inactive)
30 | Cc1csc(NC(=O)c2ccc(COc3ncccc3F)o2)n1 | -4.8% (inactive)
31 | COc1cc(OC(C)C)ccc1/C=C/C(=O)NC1=NCCS1 | 25% (inactive)
32 | CC(C)c1ccc(/C=C\C(=O)NC2=NCCS2)cc1 | -12.1% (inactive)
